Test results: ChEMBL document CHEMBL4513216, “Probing the Open Global Health Chemical Diversity Library for Multistage-Active Starting Points for Next-Generation Antimalarials” (ACS Infect Dis, 2020)

Assay: Toxicity liver stage against HepG2, at 10uM
Assay type: cell-based
Design: test concentration 10 uM, cell line HepG2-A16-CD81EGFP
Conditions: human, HepG2-A16-CD81EGFP cells; read-out: INHIBITION
Method in brief: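 Uninfected HepG2-A16-CD81EGFP cells, 3 × 10^3 per well, 1536-well, plated on prespotted compound at 10 μM final, parasite-free screening media added to match infected plates; puromycin 10 μM positive, DMSO 0.5% negative; run in parallel with 48 h PbLuc assay at 37 °C, 5% CO2; viability by CellTiter-Glo luminescence, normalized to controls.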

| Compound | cytotoxicity at 10 µM |
| --- | --- |
| COc1ccc(-c2cc(N)on2)cc1OC | -9.85% |
| Cc1c(C(=O)O)oc2ccc(I)cc12 | -1.87% |
| O[C@H]1CC[C@@H](Cc2cc(-c3ccccc3)on2)O[C@@H]1CNCC1CC1 | -6.21% |
| NC(=O)CN1CCC2(CC1)CC(=O)c1ccc3ccccc3c1O2 | 1.76% |
| N#Cc1ccc(OC[C@]23COC[C@H]2CN(Cc2nccs2)C3)nc1 | 2.37% |
| CCC1=N[C@@]2(CC[C@@H]3CN(C(=O)Nc4ccccc4)C[C@@H]32)C(=O)N1C | 16.8% |
| CCn1cc2c(n1)C(COC)CN(C(=O)COc1ccccc1)C2 (stereo not given) | -2.88% |
| c1cc([C@H]2C[C@@H]3CCN(Cc4nccs4)C[C@H]3O2)ncn1 | -150% |
| O=C(O)Cn1nc(-c2ccccc2F)ccc1=O | 2.87% |
| COC(=O)C(CCSC)NC(=O)Cc1c(C)nn(-c2ccccc2)c1C (stereo not given) | -4.31% |
| Nc1nc(N2CCCCC2)ncc1C(=O)NCc1ccc(F)c(Cl)c1 | -17.2% |
| COc1ccc(-c2nnsc2C(=O)N2CCSCC2)cc1 | -1.17% |
| CC(C)(C)n1cc(C(=O)NCCCn2ccnc2)c2cccnc21 | 0.698% |
| c1csc(CN2CC[C@H]3C[C@H](c4ccncn4)O[C@@H]3C2)c1 | 1.17% |
| O=C(COCC(=O)N(c1ccccc1)c1ccccc1)N1CCCCC1 | 2.33% |
| COCC(=O)NCc1ccc(-c2ncncc2C(=O)N(C)C)cc1 | 3.02% |
| Cc1cc(-c2cnc(N3CCCC(C)C3)nc2C(C)C)on1 (stereo not given) | 3.05% |
| COCCn1c(=O)n(C)c(=O)c2ccc(C3CCN(C(C)=O)CC3)nc21 | 4.89% |
| c1cncc(N2CCC(c3ccncc3)CC2)c1 | 2.59% |
| CC1(C(N)=O)CN(CC2CCOCC2)CCO1 (stereo not given) | -0.74% |
| CN(C)c1cc(C2CCN(C(=O)c3cnn(C)c3)CC2)ccn1 | 0.075% |
| CC(C)N1CCC(c2n[nH]cc2-c2ccnc(N)c2)C1 (stereo not given) | 2.16% |

| Compound | cytotoxicity at 10 µM |
| --- | --- |
| NCC(=O)N1CCC(c2cncc(Oc3cccnc3)n2)CC1 | -9.08% |
| CC(C)Oc1ccc(C(=O)N2CC[C@H](O)[C@@H](n3ccnc3)CC2)cc1 | -12.8% |
| CC(=O)N1CCCC(c2ccc3sc(N)nc3n2)C1 (stereo not given) | 0.248% |
| CNc1cccc(C2CCCN(C(=O)c3ccn(C)n3)C2)n1 (stereo not given) | -13.4% |
| Cc1nc(-c2ccc(C(=O)O)cc2)cc(C2CCN(C(C)C)CC2)n1 | -6.69% |
| N#CCCCS(=O)(=O)NC1(c2ccc(F)cc2)CC1 | 2.9% |
| OC(c1cnn(-c2ccccc2)c1)C(F)(F)F (stereo not given) | -3.75% |
| Cc1nn(C)c(C)c1CCC(=O)NCC1(C(N)=O)CCOCC1 | 7.75% |
| CCC(C#N)NC(=O)c1sccc1OC (stereo not given) | 1.88% |
| COCC1CCCN(c2cncc(OCc3ccccc3)n2)C1 (stereo not given) | -4.08% |
| COc1cc(CNC(=O)COC2CCCCC2)ccc1O | 6.81% |
| COCCN(CC(F)F)c1cc(COC)nc2ncnn12 | 9.08% |
| CC(C)(C)C(NC(=O)CCS(C)(=O)=O)c1ccc(F)cc1F (stereo not given) | -0.189% |
| Cc1cc(C2CCCN(Cc3ncc(C(C)C)o3)C2)n[nH]1 (stereo not given) | 4.29% |
| Cc1cn(CC(=O)NC2CCC(C(=O)O)CC2)c2ccccc12 (stereo not given) | -0.214% |
| CCN(CC)C(CNS(=O)(=O)c1ccc(C(C)=O)cc1)c1ccco1 (stereo not given) | -20.1% |
| CC(C)C(NC(=O)c1ccco1)C(=O)N1CCC2(CC1)OCCO2 (stereo not given) | 6.05% |
| COc1ccnc(N(C)Cc2ccco2)n1 | 14% |
| Cc1cccc2c(CCNC(=O)NCC[S+](C)[O-])c[nH]c12 (stereo not given) | 9.62% |
| CN(CCCc1cc(-c2cccc(F)c2)n[nH]1)C(=O)Cn1cncn1 | -129% |
| Cc1ccc(CN(C)C(=O)c2cccc(NC(N)=O)c2)o1 | 14.2% |
| COc1ccccc1OCCN(C)c1cc(C)nc(N)n1 | 10.4% |

| Compound | cytotoxicity at 10 µM |
| --- | --- |
| Cc1cnn(CCCNC(=O)NC2CCN(CC(F)(F)F)C2=O)c1 (stereo not given) | 5.79% |
| Cc1nc(C)c(CNC(=O)N2CCc3ccccc3C2CO)s1 (stereo not given) | 23.7% |
| CCS(=O)(=O)N1CCCn2c(nc(CN3CCCC3)cc2=O)C1 | 1.88% |
| CN(C)[C@@H]1CCN(S(C)(=O)=O)[C@H]1Cc1ccccc1 | 11.7% |
| CN1Cc2ccccc2CC2(CCN(C(=O)N3CCOCC3)CC2)C1=O | 1.02% |
| CCN1Cc2ccccc2CC2(CCN(C)CC2)C1=O | 14.3% |
| Cn1ccc(C(=O)NC2CCC23CCN(C(=O)c2ccnnc2)CC3)c1 (stereo not given) | -72% |
| CCOCC(=O)N1CC[C@H]2[C@@H]1CCC(=O)N2Cc1csc(C)n1 | -85.2% |
| CS(=O)(=O)N[C@@H]1CN(C(=O)c2cnccn2)[C@@H]2CCCO[C@@H]21 | -73.4% |
| Cc1cc(C(=O)N2CC[C@H]3C[C@H](c4ccncn4)O[C@@H]3C2)no1 | -78% |
| CC(=O)N1CCO[C@@H]2CN(C(=O)c3cc(C)oc3C)CC[C@@H]2C1 | 10.5% |
| CCCNC(=O)c1cc2c(c3ccccc3n2C)n1C(=O)N(C)C | 0.539% |
| C[C@H](O)CNc1cc(-c2ccccc2)ncn1 | -11.2% |
| Cc1ncncc1-c1ccnc(NC(C)C)n1 | -0.279% |
| CN1CCN(CC2CC2)C(=O)c2cnc(N3CCOCC3)nc21 | -10.3% |
| Cc1csc2ncc(-c3ccnc(N4CCCN(C)CC4)n3)c(=O)n12 | -6.97% |
| COc1ccc(C(=O)N2CCN(C(=O)CCCc3cn[nH]c3)CC2)cc1 | -5.63% |
| COC(=O)c1cc2n(n1)CCCN(C(=O)Cc1c[nH]c3ccccc13)C2 | 2.61% |
| NC(=O)CN1CCC(C(=O)NCC(O)c2cccc(F)c2)CC1 (stereo not given) | 10.8% |
| Oc1ccc(CCC2CCCCN2Cc2noc(C3CC3)n2)cc1 (stereo not given) | 0.55% |
| CCNc1ncc(C(=O)NCc2cccc(OC(F)(F)F)c2)cn1 | -2.94% |
| CCn1ncc2[nH]c(-c3cc(OC)c(OC)cc3OC)nc21 | -2.61% |

| Compound | cytotoxicity at 10 µM |
| --- | --- |
| CCC(O)CNC(=O)c1coc(COc2ccc3sc(C)nc3c2)n1 (stereo not given) | 16.3% |
| Cc1nc(CN2CCCC(NCc3ccc(Cl)s3)C2)no1 (stereo not given) | -3.18% |
| Cc1cc(C)c(CNC(=O)N(C)Cc2ccoc2)c(=O)[nH]1 | -6.02% |
| Cc1nc(C)n(CC2CN(Cc3ccccc3OC(C)C)CCO2)n1 (stereo not given) | -0.248% |
| CN(CC(=O)NC1CCOCC1)C1CCCN(c2cccnn2)C1 (stereo not given) | -8.97% |
| Cc1ccccc1C1CCCN1Cc1ccc(S(=O)(=O)N(C)C)o1 (stereo not given) | -3.42% |
| Cc1ccc(-c2nc(CN3CCC(N4CCNC4=O)CC3)co2)cc1 | -7.73% |
| c1csc(-c2noc(CN3CCc4cncnc4C3)n2)c1 | -9.5% |
| Cc1cc(CN2CCN(C(=O)NCc3csc(C)n3)CC2)no1 | -17.6% |
| O=c1[nH]c(CCN2CCCC2Cn2cncn2)nc2ccccc12 (stereo not given) | -5.48% |
| COc1ccccc1C(O)CNC(=O)NCc1cc[nH]n1 (stereo not given) | -8.81% |
| CC(C)c1nc(C2CCCN2Cc2nccn2CC(F)(F)F)no1 (stereo not given) | -18.9% |
| Cc1nn(C)c(C)c1C1CCCN1CC(=O)NCc1ccccn1 (stereo not given) | 0.702% |
| CCCOc1cccc(C(=O)N2CCCC(n3cncn3)C2)c1 (stereo not given) | -4.39% |
| CN(Cc1nnc2n1CCC2)C(=O)c1ccc2c(c1)OCCCO2 | -8.68% |
| Cc1csc(N2CCN(C(=O)CCCNc3ncccn3)CC2)n1 | -16.3% |
| Cc1cccc(OCCC(=O)NC(C)c2nnc3n2CCC3)c1 (stereo not given) | -12.8% |
| COc1ccc(CNC(=O)Nc2ccc(N3CCCC3)nc2)cc1O | -18.1% |
| COCc1nc(C(=O)N2CCCC(n3nc(C)nc3C)C2)cs1 (stereo not given) | -24.1% |
| CCn1ccnc1CN1CCN(C(C)C(=O)N2CCC(C)CC2)CC1 (stereo not given) | -10.7% |
| Cc1ccc(NC2CCN(C(=O)CCNS(C)(=O)=O)CC2)nn1 | -5.58% |
| Cc1cc(C)n(CC2CCCN2CCS(=O)(=O)c2ccccc2)n1 (stereo not given) | -7.23% |

| Compound | cytotoxicity at 10 µM |
| --- | --- |
| c1ccc2sc(N3CCOC(Cn4cccn4)C3)nc2c1 (stereo not given) | -12.8% |
| CCCn1nc2c(cc1=O)CN(CC(=O)Nc1nnc(C)s1)CC2 | -11.3% |
| COCCN1CCCN(C(=O)NC(C)Cn2ccnc2)CC1 (stereo not given) | -9.29% |
| Nc1ncnc2nc(C3CCCCN3)ccc12 (stereo not given) | 5.74% |
| Cc1noc(C)c1CN1CC[C@@H]2O[C@@H](COCC3CC3)CC[C@@H]21 | 6.46% |
| c1cnc(NC2COC3(CCN(Cc4cc[nH]n4)CC3)C2)nc1 (stereo not given) | -1.17% |
| COc1ccc(CN2CCC3(CC2)CN(c2ccccn2)CCO3)cc1 | 2.87% |
| Cc1nc(CN2CCOCC3(CCN(c4ncccn4)C3)C2)cs1 (stereo not given) | -22.8% |
| CN(C)C(=O)CN1CC[C@]2(CN(CC3CC3)C[C@H]2c2ccccc2)C1=O | 1.46% |
| COc1ccc(CN2CCO[C@@H]3C[C@@H](C(=O)NC(C)C)C[C@H]32)cc1 | 8.31% |
| CC(=O)CN1CC2(CCNCC2)COc2ccccc2S1(=O)=O | 3.13% |
| CCN1CCC(c2nc3ccc(NC(C)C)cn3n2)CC1 | -22.3% |
| Cc1cccc(CNC2CCCc3c2cnn3Cc2ccccc2)c1 (stereo not given) | -16.6% |
| O=C(NCc1ccccn1)[C@@H]1COC[C@H]2CN(C3CCC3)C[C@H]21 | -79.1% |
| COc1cc(CNC2CCCc3c2cnn3C)cc(OC)c1 (stereo not given) | -6.85% |
| CCS(=O)(=O)N1CCN(CCn2cccn2)c2nc(C)ccc2C1 | 9.88% |
| COCCN(C)C1COC2(CCN(Cc3cccc(F)c3)CC2)C1 (stereo not given) | -79.3% |
| O=C(c1ccnnc1)N1CCN2C[C@H](Oc3cccc(F)c3)C[C@H]2C1 | -1.96% |
| CC(C)n1nc(CN2CCCCC2)c2c1CN(C(=O)c1ccno1)C2 | 4.19% |
| COCCn1cc2c(n1)C(CNCc1nccs1)OCC2 (stereo not given) | -0.726% |
| CNC(=O)c1ccc2c(c1)C1(CCN(CC3CC3)CC1)C(=O)N2 | -0.843% |
| O=S(=O)(c1cccs1)N1CCCn2cnc(CO)c2C1 | 5.89% |
